Bioassay records deposited in PubChem BioAssay by several laboratories.
14-3-3 Bad PPI = disrupts binding of bovine 14-3-3 zeta to phospho-Bad peptide | P63103 | TR-FRET 14-3-3zeta/Dy647-pBad peptide displacement, 1 h | inhibition, % at 21.7 µM | actives 0.71% (n = 220,000);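 active means inhibition above about 70%, limit read from the data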;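 further: 0% = full 14-3-3 plus peptide FRET controls and 100% = background without 14-3-3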
RBBP9 inh = blocks human serine hydrolase RBBP9. recombinant RBBP9, FP-Rh probe fluorescence polarization. O75884. AID 1515. actives 0.2% (n = 220,000). inhibition, % at 7.94 µM;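 active means inhibition above the campaign mean of all tested compounds plus 3 SD, cut at about 14% in these data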;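 further: plate controls were DMSO wells with RBBP9 for no effect and wells lacking RBBP9 protein for full effect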
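Measured by – fluorescence polarization · Test system – RBBP9 protein · Input – 2.5 µM RBBP9 dispensing solution, before mixing · Measure – percent inhibition from mP, scaled between DMSO and no-protein wells · Benchmarks – DMSO-treated enzyme wells and wells lacking RBBP9 · Times – preincubation 30 min plus labeling 45 min at 25 °C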
NCF1 inh = inhibitors of human p47phox binding. P14598. p47phox/p22phox peptide binding, fluorescence polarization, 2 h. inhibition, % at 24.7 µM. actives 0.53% (n = 220,000);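 active means inhibition above about 30%, limit read from the data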;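 further: 0% = p47phox with labelled peptide and 100% = labelled peptide alone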
Cl transport mod = modulates chloride dependent transport by human KCC2 | Q9H2X9 | KCC2 cells, thallium flux FluoZin-2 fluorescence | B-score of Tl+ flux slope (higher = more flux/activation; lower = inhibition) at 10 µM | actives 2.2% (n = 190,000) | AID 1456;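 active means thallium flux slope and its plate-corrected score both differing from the plate sample mean at a set confidence after two filtering rounds, in either direction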;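 further: slope of fluorescence scaled to starting intensity during 10 to 20 s after thallium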
Target sequence (Q9H2X9 whole entry, looked up): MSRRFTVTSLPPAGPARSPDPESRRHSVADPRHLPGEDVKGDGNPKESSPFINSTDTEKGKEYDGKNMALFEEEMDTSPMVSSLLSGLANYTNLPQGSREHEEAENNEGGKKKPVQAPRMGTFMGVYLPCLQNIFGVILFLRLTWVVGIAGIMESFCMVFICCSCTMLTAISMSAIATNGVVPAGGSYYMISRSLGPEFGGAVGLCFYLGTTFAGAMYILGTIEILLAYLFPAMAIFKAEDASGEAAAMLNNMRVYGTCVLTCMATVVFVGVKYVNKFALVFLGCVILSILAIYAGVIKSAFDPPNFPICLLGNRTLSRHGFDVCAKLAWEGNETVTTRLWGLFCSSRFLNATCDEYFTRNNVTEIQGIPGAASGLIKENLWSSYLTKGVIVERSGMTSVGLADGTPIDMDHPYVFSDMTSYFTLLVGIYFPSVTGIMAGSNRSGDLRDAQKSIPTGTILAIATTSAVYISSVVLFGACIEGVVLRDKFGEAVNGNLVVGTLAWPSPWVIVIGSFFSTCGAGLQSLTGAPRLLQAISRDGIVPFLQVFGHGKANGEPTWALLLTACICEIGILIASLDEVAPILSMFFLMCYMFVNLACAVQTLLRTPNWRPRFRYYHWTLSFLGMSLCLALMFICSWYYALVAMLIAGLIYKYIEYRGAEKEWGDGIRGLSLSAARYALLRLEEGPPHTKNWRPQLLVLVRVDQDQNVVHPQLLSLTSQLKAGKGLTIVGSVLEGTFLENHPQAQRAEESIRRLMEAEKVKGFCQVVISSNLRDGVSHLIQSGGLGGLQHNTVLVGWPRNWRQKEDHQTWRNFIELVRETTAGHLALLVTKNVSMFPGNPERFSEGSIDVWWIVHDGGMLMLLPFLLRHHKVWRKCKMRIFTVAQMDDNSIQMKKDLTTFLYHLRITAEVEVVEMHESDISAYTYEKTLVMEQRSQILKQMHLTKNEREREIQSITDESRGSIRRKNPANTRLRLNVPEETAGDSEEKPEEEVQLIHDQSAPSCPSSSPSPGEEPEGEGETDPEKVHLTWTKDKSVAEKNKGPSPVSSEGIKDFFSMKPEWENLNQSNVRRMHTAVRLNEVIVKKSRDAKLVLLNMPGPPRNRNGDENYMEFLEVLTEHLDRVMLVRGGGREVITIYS
WT yeast gro inh = growth inhibition of WT yeast, mitochondrial fusion screen. mitochondrial fusion phenotypic screen, WT strain. inhibition, % at 10 µM. actives 2.1% (n = 190,000). AID 1362; in the data active means inhibition above about 58%; tested in S. cerevisiae
ROMK primary = modulators of human ROMK potassium channel; P48048; Tet-inducible ROMK, thallium flux fluorescence; actives lie on both sides; actives 2% (n = 130,000); B-score at 10 µM;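 active means signal ratio slope over the read window, or its plate-corrected B-score, at least 3 SD from the plate mean, either direction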;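 further: B-score of the F/F0 ratio slope over 7 to 12 s after thallium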
RBBP9 confirm = confirmation of human RBBP9 inhibitors. shares compounds with RBBP9 inh. recombinant RBBP9, FP-Rh probe fluorescence polarization. inhibition, % at 7.94 µM. actives 36% (n = 410). AID 1537;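 active means inhibition above the hit cutoff derived for the primary screen, cut at about 15% in these data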;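 further: 0% = RBBP9 with DMSO and 100% = wells lacking RBBP9 protein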
* marks the source's active call; other numbers are inactive results. The list is not random: actives were taken first. Their share in the collection is about 5.8%.

CCOC(=O)Cc1csc(NC(=O)Nc2cccc(OC)c2)n1 was read as 14-3-3 Bad PPI -0.1, RBBP9 inh -1.2, NCF1 inh 0.1, Cl transport mod 0.214 and ROMK primary -0.0068.
`COc1cc2[nH]c(=S)nc(Nc3ccc(NC(C)=O)cc3)c2cc1OC` gave 14-3-3 Bad PPI -9.9, RBBP9 inh 29.1*, NCF1 inh -11.5, Cl transport mod 0.515, WT yeast gro inh -11.8, ROMK primary 1.2 and RBBP9 confirm 51.7*.
For Cc1cc2ccccc2nc1SCC(=O)N1c2ccccc2CC1C (stereo not drawn) the results were 14-3-3 Bad PPI 2.2, RBBP9 inh 14.4*, NCF1 inh -13.3, Cl transport mod 0.664, WT yeast gro inh 14.2 and RBBP9 confirm -2.2.
`COc1cccc(NC(=O)[C@H](C)NC(=O)C2CCN(S(=O)(=O)c3ccc(C)cc3)CC2)c1` gave 14-3-3 Bad PPI -8.6, RBBP9 inh -3.3, NCF1 inh -4.6 and Cl transport mod -0.179.
`Brc1cc2c(cc1C1Nc3ccccc3C3C=CCC31)OCO2` (stereo not drawn) gave 14-3-3 Bad PPI 10.4, RBBP9 inh -0.5, NCF1 inh -28.0, Cl transport mod 0.15, WT yeast gro inh 47.7 and ROMK primary 0.00347.
CCOC(=O)c1nc2cc3n(c(CC(C)C)c-2c1C)CC(C)=C3C was read as 14-3-3 Bad PPI 1.2, RBBP9 inh 0.0, NCF1 inh -19.5, Cl transport mod -0.159 and WT yeast gro inh 6.4.
Cc1cc[n+](CC(=O)Nc2cc(C(F)(F)F)ccc2Cl)cc1 was read as 14-3-3 Bad PPI -14.1, RBBP9 inh 17.9*, NCF1 inh 3.5, WT yeast gro inh 3.4 and RBBP9 confirm 4.3.
CCN(CC)c1ccc(NC(=O)c2ccc3c(c2)c(C)c(C)n3C)cc1 was read as 14-3-3 Bad PPI 20.9, RBBP9 inh 30.0*, NCF1 inh -75.4, Cl transport mod -0.243, WT yeast gro inh 18.2, ROMK primary -0.394 and RBBP9 confirm 28.1*.
Screening CCCS(=O)(=O)Nc1ccc2cn[nH]c2c1 returned 14-3-3 Bad PPI -3.0, RBBP9 inh 16.6*, NCF1 inh -5.7, Cl transport mod 1.09, WT yeast gro inh -0.8, ROMK primary -0.491 and RBBP9 confirm -0.7.
For CCc1cccc(C)c1NC(=O)COC(=O)c1c2c(nc3ccccc13)/C(=C\c1cccs1)CCC2 the results were 14-3-3 Bad PPI -7.5, RBBP9 inh -4.3, NCF1 inh -31.8, Cl transport mod 0.735 and WT yeast gro inh 5.5.
Screening CC(=O)c1c(C(C)=O)c(C)n(-c2cccc3cccnc23)c1C returned 14-3-3 Bad PPI 4.1, RBBP9 inh 28.7*, NCF1 inh -10.7, Cl transport mod -0.235, WT yeast gro inh 11.1 and RBBP9 confirm 4.0.
Screening COc1ccc(-c2c(C)[nH]n3c(=O)c(Cc4ccccc4)c(C)nc23)cc1OC returned 14-3-3 Bad PPI -15.0, RBBP9 inh -6.9, NCF1 inh -2.1, Cl transport mod -0.64, WT yeast gro inh 3.1 and ROMK primary 0.125.
Screening CCn1c(CSc2nccn2C)nc2cc(C(=O)O)ccc21 returned 14-3-3 Bad PPI 71.9*, RBBP9 inh 14.7*, NCF1 inh -5.0, Cl transport mod -0.00378, WT yeast gro inh -5.5 and RBBP9 confirm 17.3*.
`COCCCNc1c2c3c(cccc3[nH]c1=O)C(=O)c1ccccc1-2` gave 14-3-3 Bad PPI -4.4, RBBP9 inh 48.8*, NCF1 inh -215.9, Cl transport mod inactive, WT yeast gro inh -0.8 and RBBP9 confirm 80.5*.
For Cn1nnnc1SCC(=O)NC(=O)c1cccc([N+](=O)[O-])c1 the results were 14-3-3 Bad PPI -0.1, RBBP9 inh -1.9, NCF1 inh -11.9 and Cl transport mod 0.381.
Screening CCOc1ccc(N2C(=O)CC(NCCNc3ccc(C(=O)c4cccs4)cc3)C2=O)cc1 (stereo not drawn) returned 14-3-3 Bad PPI -7.9, RBBP9 inh 0.3, NCF1 inh 0.3, Cl transport mod -0.569 and WT yeast gro inh 6.8.
Screening CC(=O)NC(c1ccccc1)c1c(O)ccc2ccccc12 (stereo not drawn) returned 14-3-3 Bad PPI -4.8, RBBP9 inh 15.7*, NCF1 inh -5.9, Cl transport mod -0.431, WT yeast gro inh -2.9, ROMK primary -2.28 and RBBP9 confirm 16.6*.
